Most compounds without a hit are left out; they make up all but 1.3% or so of the library.
CHT allo act – CHT positive allosteric modulators, primary screen, cell-based, membrane potential dye, choline EC20; AID 488977, 2010; CHT-expressing cells; hits give high values; LV-AA mutant CHT in HEK293 cells; 310,000 tested, 0.49% active; B-score at 10 µM;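 active = initial fluorescence not abnormally high and integrated response B-score, plate-corrected, over 3 SD above library mean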
proCasp7 act – procaspase-7 activators, primary screen, counter-screen for procaspase-3 activator project, biochemical, absorbance, HTS, human; activation, % at 8.5 µM; recombinant procaspase-7, Ac-DEVD-pNA absorbance 405 nm; D23A/D198A/D206A triple mutant, cannot self-cleave; scale: DMSO 0, 5 µM enzyme 100; 330,000 tested, 0.093% active; AID 463210, 2010;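 active = percent activation above the screen-wide mean plus 3 SD, cut at about 25% in these data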
Target sequence (P55210 whole entry D23A/D198A/D206A): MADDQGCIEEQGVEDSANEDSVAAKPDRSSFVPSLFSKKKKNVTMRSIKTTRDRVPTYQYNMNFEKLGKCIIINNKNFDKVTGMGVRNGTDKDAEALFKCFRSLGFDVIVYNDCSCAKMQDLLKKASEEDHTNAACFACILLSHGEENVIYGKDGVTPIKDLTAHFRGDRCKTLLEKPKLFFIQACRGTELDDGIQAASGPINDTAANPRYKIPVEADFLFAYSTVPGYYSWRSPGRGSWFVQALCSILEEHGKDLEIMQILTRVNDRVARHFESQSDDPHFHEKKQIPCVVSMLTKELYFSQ
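Assay system: Uncleavable procaspase-7 mutant enzyme | Input: 2 µM procaspase-7 mutant as dispensed | Timing: 1 h compound preincubation, 2 h substrate cleavage, 25 °C | Repeats: One well per compound | Control set: DMSO wells as 0%, DMSO with 5 µM added PC-7 as 100% | Technique: Epi-absorbance of released pNA at 405 nm, two timepoints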
procasp3 activ – activators of human procaspase-3 D3A mutant, primary screen, biochemical, absorbance, PC-3 D3A mutant, single concentration; recombinant procaspase-3 D3A, Ac-DEVD-pNA absorbance 405 nm; Caspase-3 (Homo sapiens), P42574; activation, % at 8.5 µM; 330,000 tested, 0.11% active;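 active = activation above the mean of all tested compounds plus 3 SD, cut at about 21% in these data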;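 also: 0% = DMSO alone and 100% = DMSO wells spiked with extra 5 µM PC-3 D3A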
Target sequence (P42574 whole entry D9A/D28A/D175A): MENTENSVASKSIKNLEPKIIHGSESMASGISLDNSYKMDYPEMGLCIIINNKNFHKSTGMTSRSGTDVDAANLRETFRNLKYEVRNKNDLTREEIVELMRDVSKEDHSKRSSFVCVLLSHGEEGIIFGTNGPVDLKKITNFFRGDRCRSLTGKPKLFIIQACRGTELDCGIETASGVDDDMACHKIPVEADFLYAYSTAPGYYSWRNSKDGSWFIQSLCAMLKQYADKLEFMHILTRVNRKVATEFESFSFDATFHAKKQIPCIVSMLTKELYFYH
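Test system: Procaspase-3 D3A mutant; medium: Zinc-free HEPES/NaCl buffer with 0.01% Triton X-100 at pH 7.4; reagent: DEVD-pNA substrate; doses: one concentration, 8.5 µM nominal, 0.8% DMSO; times: 1 h preincubation plus 2 h reaction at 25 °C; signal: Epi-absorbance at 405 nm of released p-nitroaniline, 0 and 120 min; replicates: singlicate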
CHT inh – inhibitors of human choline transporter CHT; CHT-expressing cells, membrane potential dye, choline response; hits give low values; 310,000 tested, 0.86% active; AID 488975, 2010; B-score at 10 µM;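 active = B-score over 3 SD under the library average, and starting fluorescence ratio not unusually high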;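 also: choline stimulus applied at its EC90 after an EC20 pre-addition; B-score computed on integrated fluorescence ratio after choline addition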
CHT activ conf – CHT activators, confirmation, cell-based, membrane potential dye, duplicate. shares compounds with CHT allo act. CHT-expressing cells, membrane potential dye fluorescence (FDSS); % of choline EC20–EC90 response window; HEK293 expressing CHT LV-AA mutant; choline added at its EC20. activation, % at 10 µM. 2,500 tested, 91% active;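 active = primary screen active, with duplicate mean activation above negative control mean plus 3 SD, cut at about 11% in these data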
HEK293 MP dye – membrane potential response in parental HEK293 cells, counter-screen for CHT activator project, cell-based, membrane potential dye; shares compounds with CHT allo act; membrane potential dye fluorescence (FDSS); measured after EC20 choline addition; ratio readout change at 10 µM, hits read low; 2,500 tested, 62% active;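 active = duplicate-averaged ratio beyond 3 SD from buffer wells, up or down, though filed actives are nearly all decreases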
An asterisk follows results filed as active.

Screening COC(=O)C1=C(C)N(Cc2ccccc2)C(=NCc2ccccc2)N[C@H]1c1cccc(F)c1 returned CHT allo act 16*, proCasp7 act -4, procasp3 activ 0, CHT inh inactive, CHT activ conf 40* and HEK293 MP dye inactive.
`COC(=O)c1cc(C(=O)OCC(=O)N2CCCCC2)cc([N+](=O)[O-])c1` gave proCasp7 act 9 and procasp3 activ 14.
`CN(C)C(=O)Cn1cnc2c(cnn2-c2ccc(F)cc2)c1=O` gave CHT allo act inactive, proCasp7 act -2, procasp3 activ -12 and CHT inh inactive.
For Cc1c(CCOC(=O)c2ccccc2)sc[n+]1Cc1ccccc1 the results were CHT allo act inactive, proCasp7 act -10, procasp3 activ -5 and CHT inh inactive.
Screening CC(C)C(=O)N1CCN(c2ccccc2NC(=O)c2cccc(Cl)c2)CC1 returned CHT allo act 6.6*, proCasp7 act 5, procasp3 activ -6, CHT inh inactive, CHT activ conf 18* and HEK293 MP dye inactive.
`Cc1cc(N2CCOCC2)nc2ccccc12` gave CHT allo act 6.5*, proCasp7 act 8, procasp3 activ -12, CHT inh inactive, CHT activ conf 45* and HEK293 MP dye -51*.
Screening c1ccc2c(N3CCCCC3)nc(N3CCOCC3)nc2c1 returned CHT allo act 6.7*, proCasp7 act -6, procasp3 activ 8, CHT inh inactive, CHT activ conf 40* and HEK293 MP dye -44*.
`Cc1cc(N(C)C)ccc1N=Nc1ccc(N)cc1` gave CHT allo act inactive, proCasp7 act -21, procasp3 activ -19 and CHT inh inactive.
`CCOC(=O)c1ccc(N2C=C(C(=O)OC)C(c3cccc(O)c3)C(C(=O)OC)=C2)cc1` gave CHT allo act inactive, proCasp7 act -34, procasp3 activ -35 and CHT inh inactive.
COCC1CCN(Cc2cn[nH]c2-c2ccc(OC)cc2F)C1 (stereo not given) was read as CHT allo act inactive, proCasp7 act 6, procasp3 activ 5, CHT inh inactive, CHT activ conf 21* and HEK293 MP dye inactive.
COc1cc(/C=C2\SC(=S)N(NS(=O)(=O)c3ccccc3)C2=O)cc(OC)c1OC was read as CHT allo act inactive, proCasp7 act -16, procasp3 activ -25 and CHT inh inactive.
For Cc1cccc(-c2nc3ccccc3c(=O)n2N)c1 the results were CHT allo act inactive, proCasp7 act 9, procasp3 activ 10 and CHT inh inactive.
`Cc1nc2ccc(Br)cc2c2c1CC(CO)O2` (stereo not given) gave CHT allo act 6.9*, proCasp7 act -7, procasp3 activ 5, CHT inh inactive, CHT activ conf 53* and HEK293 MP dye -53*.
For Cc1c(C(=O)N2CCOCC2)c(S(=O)(=O)N2CCN(c3ccc(Cl)cc3)CC2)c(C)n1C the results were CHT allo act inactive, proCasp7 act -1, procasp3 activ -3 and CHT inh inactive.
Screening CC(=O)C1=C(O)C(=O)N(Cc2ccccc2)C1c1ccc(F)cc1 (stereo not given) returned CHT allo act inactive, proCasp7 act 6, procasp3 activ 1 and CHT inh inactive.
For CCOC(=O)c1c(C)n(-c2ccc(OC)cc2)c2ccc(O)c(CN(C)C)c12 the results were CHT allo act 6.5*, proCasp7 act 6, procasp3 activ 4, CHT inh inactive, CHT activ conf 9 and HEK293 MP dye -26*.
Screening O=C(COC(=O)c1cc[n+]([O-])cc1)Nc1ccc(Cl)cc1[N+](=O)[O-] returned CHT allo act inactive, proCasp7 act 4, procasp3 activ -11, CHT inh inactive, CHT activ conf 20* and HEK293 MP dye -44*.
`CCCc1nc2c(C)cc(C)cc2c(N)c1CC` gave CHT allo act 7.1*, proCasp7 act 8, procasp3 activ 0, CHT inh inactive, CHT activ conf 44* and HEK293 MP dye -38*.
For Cc1cc2nc3ccc(N(C)C)cc3nc2cc1N the results were CHT allo act inactive, proCasp7 act -32, procasp3 activ -9, CHT inh inactive, CHT activ conf 30* and HEK293 MP dye -24*.
COc1ccc(-c2noc(CN3CCCCC3c3nccn3C)n2)cc1 (stereo not given) was read as CHT allo act 11*, proCasp7 act 4, procasp3 activ 8, CHT inh inactive, CHT activ conf 49* and HEK293 MP dye inactive.
For N=c1c2c(n(Cc3ccc(F)cc3)c3c1CCC3)CCCC2 the results were CHT allo act inactive, proCasp7 act 3, procasp3 activ -2 and CHT inh inactive.
`O=C(Nc1ccnn1C1CCN(C/C=C/c2ccccc2)CC1)c1ccccc1Cl` gave CHT allo act inactive, proCasp7 act 8, procasp3 activ 6 and CHT inh inactive.
Screening Cc1ccccc1CC(=O)N1CCN(S(=O)(=O)c2ccc(Cl)s2)CC1 returned proCasp7 act -8 and procasp3 activ 1.
For CC[n+]1c(C)n(C)c2cc(S(=O)(=O)N(C)C)ccc21 the results were CHT allo act inactive, proCasp7 act -8, procasp3 activ -1 and CHT inh inactive.
Screening COc1ccc(Br)cc1/C=C1\Oc2ccccc2NC1=O returned CHT allo act inactive, proCasp7 act -2, procasp3 activ 4 and CHT inh inactive.
Screening O=[N+]([O-])c1cc(Cl)cc(C2=NCCN2)c1 returned CHT allo act inactive, proCasp7 act -4, procasp3 activ 2, CHT inh inactive, CHT activ conf 49* and HEK293 MP dye -55*.
`CC(Oc1ccccc1)C(=O)N(CCC1=CCCCC1)c1c(N)n(Cc2ccccc2)c(=O)[nH]c1=O` (stereo not given) gave CHT allo act inactive, proCasp7 act 11, procasp3 activ 0, CHT inh inactive, CHT activ conf 11* and HEK293 MP dye inactive.
O=C(COc1ccc2ccc(=O)oc2c1)NC(Cc1ccc(Cl)cc1)C(=O)O (stereo not given) was read as CHT allo act inactive, proCasp7 act -7, procasp3 activ 3 and CHT inh inactive.
